Compounds with a hit are over-represented: about 1% of the library has one in this group of screens.
KLK5 inh: human KLK5 protease inhibitors, primary screen, biochemical, 1536-well; Kallikrein-5 (Homo sapiens), Q9Y337; recombinant hK5, fluorogenic AMC substrate cleavage; inhibition, % at 5 µM; actives 0.59% (n = 210,000); AID 873, 2007;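 active means inhibition of 40% or more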;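 further: 0% = enzyme controls without compound and 100% = no-enzyme blanks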
FXIIa inh: human FXIIa protease inhibitors, primary screen, biochemical, 1536-well. Coagulation factor XII (Homo sapiens), P00748. purified FXIIa, Boc-QGR-AMC fluorogenic substrate, 2 h. inhibition, % at 5 µM. actives 0.3% (n = 220,000); in the data active means inhibition above about 40%;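 further: 0% = enzyme with no compound and 100% = blank without enzyme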
Thrombin inh: human alpha-thrombin inhibitors, primary screen, counter-screen for coagulation protease inhibitor project, biochemical, 1536-well, fluorogenic AMC substrate; Prothrombin (Homo sapiens), P00734; Boc-VPR-AMC fluorogenic substrate cleavage; inhibition, % at 5 µM; actives 0.26% (n = 220,000); AID 1046, 2008;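 active means inhibition at or above 40%; inactive means inhibition below 40%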;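 further: 0% = enzyme with no compound and 100% = wells without enzyme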
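Material: human alpha-thrombin protein; Also added: Boc-VPR-AMC substrate, 15 µM final; Timing: enzyme reaction carried out at room temperature; Signal: fluorescence, ex 355 nm, em 460 nm; Measure: % inhibition of thrombin; Controls: enzyme without compound as high, wells lacking enzyme as low.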
FXIa inh 1536: human FXIa protease inhibitors, primary screen, biochemical, 1536-well. Coagulation factor XI (Homo sapiens), P03951. purified FXIa, Boc-Glu-Ala-Arg-AMC fluorogenic substrate. inhibition, % at 5 µM. actives 0.14% (n = 220,000);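 active means inhibition of at least 40%; inactive means inhibition below 40%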;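 further: fluorescence of freed AMC excited at 355 nm; 0% = enzyme without compound and 100% = no enzyme blank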
Target sequence (P03951 19-387 limits assumed): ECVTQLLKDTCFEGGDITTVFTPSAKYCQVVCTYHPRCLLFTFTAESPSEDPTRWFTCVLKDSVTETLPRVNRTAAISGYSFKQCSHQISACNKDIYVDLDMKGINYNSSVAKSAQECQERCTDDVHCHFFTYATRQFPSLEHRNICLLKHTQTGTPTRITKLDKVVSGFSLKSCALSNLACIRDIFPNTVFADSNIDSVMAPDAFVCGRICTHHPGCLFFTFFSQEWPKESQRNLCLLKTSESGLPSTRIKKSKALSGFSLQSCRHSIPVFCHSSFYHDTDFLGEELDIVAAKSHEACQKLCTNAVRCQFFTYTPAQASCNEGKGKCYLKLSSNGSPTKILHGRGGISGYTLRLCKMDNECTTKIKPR
Target sequence (P03951 388-625 limits assumed): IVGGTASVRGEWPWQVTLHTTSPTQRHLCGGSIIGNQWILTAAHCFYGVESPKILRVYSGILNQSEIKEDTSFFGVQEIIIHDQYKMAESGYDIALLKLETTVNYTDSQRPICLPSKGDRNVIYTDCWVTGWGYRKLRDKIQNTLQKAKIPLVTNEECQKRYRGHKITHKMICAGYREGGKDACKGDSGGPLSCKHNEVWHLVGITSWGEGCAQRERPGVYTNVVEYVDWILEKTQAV
* = called active by the depositor; · = no result shown.

SMILES | KLK5 inh | FXIIa inh | Thrombin inh | FXIa inh 1536
O=C(CCCN1C(=O)c2cccnc2C1=O)Nc1ccc(Br)cc1 | 1 | 6 | 1 | -2
CCOC(=O)c1c(-c2ccccc2)csc1NC(=O)/C(C#N)=C/c1ccc(O)c(OC)c1 | -9 | 10 | -1 | 5
Oc1ccc2ccccc2c1C=NC12CN3CCN(CN(C3)C1)C2 | 44* | 13 | 5 | 0
CC1=NN(C(C#N)c2ccc([N+](=O)[O-])cc2)C(C)(C)C1 (stereo not given) | 57* | 28 | 22 | 50*
O=C(NCc1n[nH]c(=S)n1-c1ccc(Br)cc1)c1cccs1 | -13 | 9 | 14 | -3
COC(=O)c1ccc(NCC(=O)Nc2cc(C)cc(C)c2)cc1 | 25 | 57* | 11 | 33
NC(=S)Nc1cccc2[nH]ccc12 | -4 | 3 | -7 | -2
Cc1ccc(NC(=O)CN(C)C(=O)CCC(=O)c2cccs2)cc1 | 14 | -3 | 47* | 7
Cc1ccc(C(=O)COC(=O)CCCC(=O)Nc2cc(C(F)(F)F)ccc2Cl)cc1C | -1 | 15 | 14 | 13
FC(F)(F)COc1ccc(-c2nnc(SCc3ccccc3)o2)cn1 | 1 | 9 | -3 | 5
COC(=O)c1c(NC(=O)C(C)(C)C)csc1C | -3 | 7 | 2 | -1
COCCN1C(=O)c2cc(C(=O)Nc3ccc(OC)c(OC)c3)ccc2C1Nc1ccc(OC)c(OC)c1 (stereo not given) | -2 | 12 | 6 | 0
CC(C)(C)c1ccc(OCc2nc(-c3ccccn3)no2)c(Br)c1 | 44* | 32 | 19 | 15
COc1ccc(N(C(C)C(=O)NC2CCCCCC2)S(C)(=O)=O)cc1 (stereo not given) | 62* | 13 | 28 | 3
COc1ccc(OCCCC(=O)Nc2ncn[nH]2)cc1 | -10 | 1 | 0 | -3
C=C(C)C(=O)Nc1cccc(C2=NOC3(C2)C[C@H](C(N)=O)N(C(=O)CC)C3)c1 (stereo not given in full) | 28 | 55* | 17 | 36
CCOC(=O)c1cnc2c(ccc3ccccc32)c1NCCO | -12 | 4 | -1 | -4
C=CCN1C(=O)C2C3CC(=O)C(c4ccccc43)C2C1=O (stereo not given) | -20 | -3 | -1 | 0
CCN(CC)C(=O)CSc1nc2ccccc2c(=O)n1CC | 88* | 17 | 22 | 5
Cc1cc(N/N=C/c2ccc(O)cc2)nc(NS(=O)(=O)c2ccccc2)n1 | 47* | 6 | 35 | 10
Clc1cc(Cl)c(OCc2nc(-c3ccccn3)no2)cc1Cl | 1 | -7 | -15 | -1
NC(=O)c1ccsc1NC(=O)CSc1nnc(C2CC2)n1Cc1ccccc1 | 48* | 16 | 59* | 10
CS(=O)(=O)Nc1cccc(C(=O)CC2(O)C(=O)Nc3ccc(Br)cc32)c1 (stereo not given) | 73* | 23 | 60* | 23
COc1ccc(S(=O)(=O)CCc2nnc(NC(=O)c3cccs3)s2)cc1 | 1 | 22 | 77* | 0
Cc1cc(=O)oc2cc(OCC(=O)NCc3ccco3)ccc12 | 42* | 14 | 19 | 3
SMILES | KLK5 inh | FXIIa inh | Thrombin inh | FXIa inh 1536
CC1(C)OC(=CC=Nc2ccc(Cl)cc2)OC1(C)C | 16 | 45* | 2 | 28
COc1ccc2nc(NC(=O)C3COc4ccccc4O3)sc2c1 (stereo not given) | -8 | 11 | -6 | 0
Cc1cccc(C(C)Nc2ccc([N+](=O)[O-])cn2)c1 (stereo not given) | 4 | 10 | 5 | 1
COC(=O)c1ccc(COC(=O)CCS(=O)(=O)c2ccc(C)cc2)cc1 | 2 | 4 | -3 | -2
Cc1ccccc1-n1cnc2cc(NCc3cccs3)ccc21 | 40* | 19 | 41* | 12
Cc1ccc(S(=O)(=O)N2CCN=C2c2ccccc2)cc1C | 45* | 17 | 24 | 22
O=C(CCCl)N1CCCC2(CCCCC2)C1 | 5 | 12 | 4 | 3
COc1ccc(N(CC(=O)Nc2ccccc2F)S(=O)(=O)c2ccc(C)c([N+](=O)[O-])c2)cc1 | -11 | 0 | -4 | -5
COc1cccc(N=C(N)N)c1 | 15 | 16 | 11 | 6
Cc1ccc2c(c1)C(O)(CC(=O)c1ccc3c(c1)OCO3)C(=O)N2 (stereo not given) | -3 | 18 | 15 | 7
CC(=O)n1nc(-c2ccccc2)nc1NCc1ccc(F)cc1 | -17 | 16 | 98* | 5
COCCNc1nnc(SC(C)C(=O)Nc2ccc(-c3nc4ccc(C)cc4s3)cc2)s1 (stereo not given) | -21 | 6 | 0 | 5
COCC(=O)n1nc(-c2ccc(C)cc2)nc1NCc1ccc(F)cc1 | -17 | -6 | 79* | -6
CC(C)=CCC/C(C)=C/CC/C(C)=N/O | 30 | 40* | 24 | 15
Cn1c(C(=O)N2CCN(c3ncccn3)CC2)cc2c(=O)n(C)c3ccccc3c21 | 46* | 32 | 0 | 4
CC(C)Cn1c(-c2ccccc2)nc2ccccc2c1=O | -3 | 42* | 1 | 32
O=C(Cc1ccccc1)NN1C(=O)c2ccccc2C1=O | -1 | 7 | -10 | 1
COc1ccc(CN(CC2CCCO2)C(=O)c2cc3sccc3n2C)c(OC)c1 (stereo not given) | -17 | 2 | -7 | -5
Cc1cc(NS(=O)(=O)c2ccc(NC(=O)CSc3nnc(-c4ccco4)n3C)cc2)nc(C)n1 | -4 | 5 | -3 | -2
O=C(Nc1nc(-c2cccs2)cs1)c1ccco1 | 0 | 8 | 62* | 6
O=C(CCc1ccccc1)Nc1ncc2c(n1)CCCC2=O | 4 | 20 | 2 | 7
COc1ccc2c(c1)-c1nc(NC(=O)c3cccs3)sc1CC2 | -14 | 22 | 4 | 49*
CC(C1CC2CCC1C2)N1CC(O)=C(c2nc3ccccc3[nH]2)C1=N (stereo not given) | 27 | 49* | 4 | 27
O=C(Nc1ccc(Cl)cc1)N(C1=NCCC1)c1ccc(OC(F)F)cc1 | -8 | 2 | -6 | 0
CCCN1CCC(N2CCCC(C(=O)O)C2)CC1 (stereo not given) | 27 | 27 | 45* | 33
CCc1ccccc1NCC(=O)Nc1ccc(Cl)c(C(F)(F)F)c1 | 0 | 21 | 19 | 14
Cc1cc(=O)oc2ccc(OCC(=O)NCc3ccco3)cc12 | 3 | 19 | -1 | 8
Cc1ccc[n+](C(C)C(=O)Nc2ccc(C)c([N+](=O)[O-])c2)c1 (stereo not given) | -26 | 1 | -2 | -16
Cc1c(N(C)C(=O)C2CCCN2S(=O)(=O)c2ccccc2)c(=O)n(-c2ccccc2)n1C (stereo not given) | 71* | 6 | 104* | 4

Screens: PubChem BioAssay, PCMD
